Assay results published in ChEMBL document CHEMBL4014267, “Anti-inflammatory and Antiosteoporosis Flavonoids from the Rhizomes of Helminthostachys zeylanica” (J Nat Prod, 2017).
Active and inactive are the calls of the source. No cut-off for these calls is given here.

Legend:
Assay type in all cases: functional, cell-based
[1] = tested on: BV-2; experiment: Antiinflammatory activity in mouse BV2 cells assessed as inhibition of LPS-induced nitric oxide production after 24 hrs by Griess assay; settings: BV-2, 24 h
Procedure, shortened: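 Murine BV2 microglia were grown in DMEM with 5% FBS and stimulated with LPS (0.5 μg/mL). NO was read as nitrite accumulated in the medium 24 h after stimulation, using Griess reagent.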

[2] = tested on: RAW264.7; experiment: Antiosteoporotic activity in mouse RAW264.7 cells assessed as inhibition of RANKL-induced osteoclast differentiation after 4 to 5 days by TRAP assay
Procedure, shortened: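 RAW264.7 macrophages were differentiated for 4−5 days in DMEM with 100 ng/mL recombinant murine RANKL, alone or with test agent at 1, 3, 10 or 20 μM. Cells were then fixed and TRAP activity was read with a p-nitrophenylphosphate reaction buffer.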

[3] = tested on: RAW264.7; experiment: Osteoblastogenic activity in mouse […] cells at 10 uM

SMILES | IC50 [1] | IC50 [2] | Activity [3]
C=C1CCCC(C)(C)[C@H]1Cc1c(O)cc2oc(-c3ccc(O)c(O)c3)cc(=O)c2c1O | 6.5 µM |  | 
CC1(C)CCC[C@]2(C)Oc3c(O)cc4oc5c(=O)c6c(O)cc(O)cc6oc5c4c3C[C@H]12 | 7 µM | 3.5 µM | inactive
C=C1CCCC(C)(C)[C@H]1Cc1c(OC)cc2oc(-c3ccc(O)c(O)c3)c(OC)c(=O)c2c1O | 6.7 µM | 3.2 µM | inactive
CC1=CCCC(C)(C)C1Cc1c(O)c(O)cc2oc3c(=O)c4c(O)cc(O)cc4oc3c12 (stereo not drawn) [UGONIN M] | 10.1 µM | 2.5 µM | inactive
C=C1CCCC(C)(C)[C@H]1Cc1c(OC)cc2oc(-c3ccc(O)c(O)c3)cc(=O)c2c1O | 8.1 µM | 1.8 µM | Active
O=c1c(-c2ccc(O)cc2)coc2cc(O)cc(O)c12 [GENISTEIN] |  | 11.4 µM | 
CC1=CCCC(C)(C)C12Cc1c(c(O)cc3oc4c(=O)c5c(O)cc(O)cc5oc4c13)O2 (stereo not drawn) | 18 µM | 4.5 µM | inactive
CC1=CCCC(C)(C)C1Cc1c(O)cc(/C=C/c2ccc(O)cc2)cc1O (stereo not drawn) | 6.2 µM |  | 
CC1(C)CCC[C@]2(C)Oc3c(c(O)cc4oc(-c5ccc(O)c(O)c5)cc(=O)c34)C[C@H]12 | 19.7 µM | 4.6 µM | inactive
CC1(C)CCC[C@@]2(C)Oc3c(c(O)cc4oc(-c5ccc(O)c(O)c5)cc(=O)c34)C[C@H]12 | 24.1 µM | > 10 µM | inactive
CC1(C)CC=C[C@]2(C)Oc3c(O)cc4oc5c(=O)c6c(O)cc(O)cc6oc5c4c3C[C@H]12 [UGONIN O] | 7.7 µM | 3.3 µM | inactive
S=C(S)N1CCCC1 [PYRROLIDINE DITHIOCARBAMATE] | 10.8 µM |  | 
